Like-named read-outs stand apart in the source and are kept apart here.
Key:
[1] = test system: healthy subjects; assay: First-in-human trial, food-interaction; assay type: in vivo
How it was run: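 Safety covered all dosed subjects in the SAD, MAD and FI phases: AEs (MedDRA 21.1), concomitant medication, vital signs, ECGs, physical exams and safety labs. BP was taken after 5 min supine, then ≥1 min sitting and 1–3 min standing. Orthostasis was defined as an SBP fall ≥20 mmHg or DBP fall ≥10 mmHg within 3 min standing. TEAEs were summarized by treatment, organ class, severity and drug-relatedness.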

[2] = SAD phase pharmacokinetics; assay type: in vivo, human; conditions: for AUC(0-t) / Tmax / AUC(0-inf) / Cmax / half-life: human, plasma, oral; for AUC(0-t): AUClast; for AUC(0-inf): AUCinf; for Cmax: C max
How it was run: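 Single oral doses of 0.3–50 mg after ≥10 h fast. Plasma (K-EDTA) was sampled predose and […]; urine was collected for 48 h. Assay was validated LC-MS/MS (plasma LLOQ 1.00 ng/mL; below-LLOQ set to 0). AUClast, Cmax and Tmax were derived at all doses; AUCinf, clearance and t1/2 from 10 mg upward. Urinary excretion and renal clearance were also derived. Steady-state time was estimated from these SAD data.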

[3] = FI phase pharmacokinetics; assay type: in vivo, human
How it was run: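 Open-label, randomized two-period crossover in 14 healthy subjects. Each received a single 10 mg oral tablet fasted, or ~30 min after a high-fat meal (800–1000 kcal). Washout was 21 days. Plasma (K-EDTA) was sampled predose and 15 min–48 h postdose, plus days 7 and 14 (period 1) and days 5 and 9 (period 2), and assayed by validated LC-MS/MS (LLOQ 1.00 ng/mL). Cmax, AUCτ and AUCinf were compared by ANOVA (food, sequence, period fixed; subject-within-sequence random).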

[4] = test system: healthy subjects; assay: SAD phase blood pressure; assay type: in vivo, human; conditions: for Mean SBP, LSMs difference from placebo: over 48 h
[5] = test system: healthy subjects; assay: MAD phase blood pressure; assay type: in vivo, human
How it was run: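 Double-blind MAD phase: four cohorts of 10 healthy subjects, randomized 4:1 to oral tablet (2, 5, 10, 15 mg) or placebo q.d. for 14 days after ≥10 h fast. BP and pulse were recorded predose daily and at 1, 2, 4, 6, 12 h on days 1, 2 and 14. Orthostatic BP was taken 24 and 48 h after the last dose. ANCOVA (treatment, time, treatment×time; random subject; predose covariate) gave LSM differences versus placebo with 95% CI.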

[6] = test system: healthy subjects; assay: SAD phase CNS test battery; assay type: in vivo, human
[7] = test system: healthy subjects; assay: MAD phase CNS test battery; assay type: in vivo, human
[8] = First-in-human trial, all phases: overall pharmacokinetics; assay type: in vivo
[9] = test system: healthy subjects
[10] = FI sequence 10 mg Fasted‐Fed (n = 7)
[11] = FI sequence 10 mg Fed‐Fasted (n = 7)
[12] = both, 10 mg, GeoMean, SAD 10 mg
[13] = MAD pooled zagociguat group (n = 32)
[14] = same subject, 2 mg q.d., day 30

Fc1ccccc1Cc1nc(-c2nc(C(F)(F)F)n[nH]2)cn2ccnc12 [zagociguat, 8‐(2‐fluorobenzyl)‐6‐(3‐(trifluoromethyl)‐1H‐1,2,4‐triazol‐5‐yl)imidazo[1,2‐a]pyrazine]
Orthostatic hypotension events ([1]; FI phase): No orthostatic hypotension events | Subjects with dizziness TEAEs ([1]; FI phase, 10 mg, fed and fasted): Three | Subjects discontinued from study drug due to ≥1 TEAE [1, 10]: 0 n | Subjects with ≥1 SAE [1, 10]: 0 n | Subjects with ≥1 study drug related TEAE [1, 10]: 2 n | TEAEs [1, 10]: 7 n | Subjects discontinued from study drug due to ≥1 TEAE [1, 11]: 0 n | Subjects with ≥1 SAE [1, 11]: 0 n | Subjects with ≥1 study drug related TEAE [1, 11]: 1 n | TEAEs [1, 11]: 7 n | Dose level from which detectable in urine ([2]; SAD): 10 mg | AUC(0-t) ([2]; both, 3 mg, GeoMean, SAD 3 mg): 11.4 µg·h/mL | AUC(0-t) ([2]; both, 3 mg, Median, SAD 3 mg): 11.2 µg·h/mL | Tmax ([2]; both, 3 mg, T max, Median, SAD 3 mg): 2.1 h | AUC(0-inf) [2, 12]: 92.3 µg·h/mL | AUC(0-inf) ([2]; both, 10 mg, Median, SAD 10 mg): 95 µg·h/mL | AUC(0-t) [2, 12]: 57.6 µg·h/mL | AUC(0-t) ([2]; both, 10 mg, Median, SAD 10 mg): 57.9 µg·h/mL | Cmax [2, 12]: 1190 ng/mL | Cmax ([2]; both, 10 mg, Median, SAD 10 mg): 1290 ng/mL | Tmax ([2]; both, 10 mg, T max, Median, SAD 10 mg): 3.5 h | half-life ([2]; both, 10 mg, t 1/2, GeoMean, SAD 10 mg): 63.4 h | half-life ([2]; both, 10 mg, t 1/2, Median, SAD 10 mg): 64.8 h | Cmax ([2]; both, 20 mg, GeoMean, SAD 20 mg): 2190 ng/mL | AUC(0-t) ([2]; 0.3 mg, GeoMean, SAD 0.3 mg): 1.06 µg·h/mL | AUC(0-t) ([2]; 0.3 mg, Median, SAD 0.3 mg): 1.09 µg·h/mL | Cmax ([2]; 0.3 mg, GeoMean, SAD 0.3 mg): 40 ng/mL | Cmax ([2]; 0.3 mg, Median, SAD 0.3 mg): 40.5 ng/mL | Tmax ([2]; 0.3 mg, T max, Median, SAD 0.3 mg): 0.8 h | AUC(0-t) ([2]; 1 mg, GeoMean, SAD 1 mg): 4.34 µg·h/mL | AUC(0-t) ([2]; 1 mg, Median, SAD 1 mg): 4.46 µg·h/mL | Cmax ([2]; 1 mg, GeoMean, SAD 1 mg): 142 ng/mL | Cmax ([2]; 1 mg, Median, SAD 1 mg): 150 ng/mL | Tmax ([2]; 1 mg, T max, Median, SAD 1 mg): 1 h | Cmax ([2]; 3 mg, GeoMean, SAD 3 mg): 373 ng/mL | Cmax ([2]; 3 mg, Median, SAD 3 mg): 372 ng/mL | AUC(0-inf) ([2]; 20 mg, GeoMean, SAD 20 mg): 194 µg·h/mL | AUC(0-inf) ([2]; 20 mg, Median, SAD 20 mg): 180 µg·h/mL | AUC(0-t) ([2]; 20 mg, GeoMean, SAD 20 mg): 167 µg·h/mL | AUC(0-t) ([2]; 20 mg, Median, SAD 20 mg): 158 µg·h/mL | Cmax ([2]; 20 mg, Median, SAD 20 mg): 2260 ng/mL | Tmax ([2]; 20 mg, T max, Median, SAD 20 mg): 4 h | half-life ([2]; 20 mg, t 1/2, GeoMean, SAD 20 mg): 67.1 h | half-life ([2]; 20 mg, t 1/2, Median, SAD 20 mg): 68 h | AUC(0-inf) ([2]; 30 mg, GeoMean, SAD 30 mg): 272 µg·h/mL | AUC(0-inf) ([2]; 30 mg, Median, SAD 30 mg): 288 µg·h/mL | AUC(0-t) ([2]; 30 mg, GeoMean, SAD 30 mg): 251 µg·h/mL | AUC(0-t) ([2]; 30 mg, Median, SAD 30 mg): 273 µg·h/mL | Cmax ([2]; 30 mg, GeoMean, SAD 30 mg): 3370 ng/mL | Cmax ([2]; 30 mg, Median, SAD 30 mg): 3650 ng/mL | Tmax ([2]; 30 mg, T max, Median, SAD 30 mg): 4.5 h | half-life ([2]; 30 mg, t 1/2, GeoMean, SAD 30 mg): 65.7 h | half-life ([2]; 30 mg, t 1/2, Median, SAD 30 mg): 62.2 h | AUC(0-inf) ([2]; 50 mg, GeoMean, SAD 50 mg): 478 µg·h/mL | AUC(0-inf) ([2]; 50 mg, Median, SAD 50 mg): 471 µg·h/mL | AUC(0-t) ([2]; 50 mg, GeoMean, SAD 50 mg): 425 µg·h/mL | AUC(0-t) ([2]; 50 mg, Median, SAD 50 mg): 427 µg·h/mL | Cmax ([2]; 50 mg, GeoMean, SAD 50 mg): 5730 ng/mL | Cmax ([2]; 50 mg, Median, SAD 50 mg): 5820 ng/mL | Tmax ([2]; 50 mg, T max, Median, SAD 50 mg): 5 h | half-life ([2]; 50 mg, t 1/2, GeoMean, SAD 50 mg): 57 h | half-life ([2]; 50 mg, t 1/2, Median, SAD 50 mg): 57.3 h | half-life ([2]; Mean t 1/2, range, single administrations of 10–50 mg): 57 to 68 h | Tmax ([2]; Median T max, range, SAD doses of 0.3–3 mg): 0.5 to 2.1 h | Tmax ([2]; Median T max, range, SAD doses of 10–50 mg): 3.5 to 5 h | Estimated time to steady-state ([2]; preliminary PK data from the SAD phase): 11 days | Food effect ([3]; FI 10 mg, high-fat meal vs fasted): no food effects were observed | C max LSM ratio fed vs. fasted ([3]; FI 10 mg, 95% CI: 0.94, 1.03): 0.99 | Plasma concentration in predose samples of second treatment period ([3]; FI, 21-day washout, limit of quantification 1.00 ng/mL): below the limit of quantification | Mean SBP, LSMs difference from placebo ([4]; SAD 3 mg, 95% CI: −9.8, −0.1, p = 0.047): −4.9 mmHg | Mean SBP, LSMs difference from placebo ([4]; SAD 50 mg, 95% CI: −10.0, −0.5, p = 0.032): −5.2 mmHg | DBP change ([4]; SAD all dose groups): no decreases | SBP change ([4]; SAD other dose groups (1, 10, 20, 30 mg)): No decreases | Mean DBP, LSMs difference from placebo ([5]; MAD 2 mg q.d., over 14 days, 95% CI: −10.9, −1.3, p = 0.015): −6.1 mmHg | Mean SBP, LSMs difference from placebo ([5]; MAD 2 mg q.d., over 14 days, 95% CI: −11.6, −0.6, p = 0.032): −6.1 mmHg | DBP, maximum difference from placebo ([5]; MAD 5 mg q.d., day 14, 95% CI: −13.0, −2.0, p = 0.009): −7.5 mmHg | Mean DBP, LSMs difference from placebo ([5]; MAD 5 mg q.d., over 14 days, 95% CI: −11.0, −1.4, p = 0.014): −6.2 mmHg | SBP or DBP change ([5]; MAD 10 and 15 mg groups): No decreases | Reduction in mean diastolic blood pressure ([5]; maximum over dose groups): up to 7.5 mmHg | Reduction in mean systolic blood pressure ([5]; maximum over dose groups): up to 6.1 mmHg | pEEG and CNS tests, differences between placebo and zagociguat groups [6]: No dose‐dependent or consistent statistically significant differences | pEEG and CNS tests, differences between placebo and zagociguat groups [7]: No dose‐dependent or consistent statistically significant differences | half-life ([8]; human, plasma, oral): 52.8 to 67.1 h | Exposure vs dose ([8]; single and multiple escalating doses): increased in a dose‐proportional manner | Subjects discontinued from study drug due to ≥1 TEAE ([9]; MAD 2 mg (n = 8)): 0 n | Subjects with ≥1 SAE ([9]; MAD 2 mg (n = 8)): 0 n | Subjects with ≥1 TEAE ([9]; MAD 2 mg (n = 8)): 6 (75%) n (%) | Subjects with ≥1 study drug related TEAE ([9]; MAD 2 mg (n = 8)): 6 n | TEAEs ([9]; MAD 2 mg (n = 8)): 17 n | Subjects discontinued from study drug due to ≥1 TEAE ([9]; MAD 5 mg (n = 8)): 0 n | Subjects with ≥1 SAE ([9]; MAD 5 mg (n = 8)): 0 n | Subjects with ≥1 TEAE ([9]; MAD 5 mg (n = 8)): 8 (100%) n (%) | Subjects with ≥1 study drug related TEAE ([9]; MAD 5 mg (n = 8)): 7 n | TEAEs ([9]; MAD 5 mg (n = 8)): 27 n | Subjects discontinued from study drug due to ≥1 TEAE ([9]; MAD 10 mg (n = 8)): 0 n | Subjects with ≥1 SAE ([9]; MAD 10 mg (n = 8)): 0 n | Subjects with ≥1 TEAE ([9]; MAD 10 mg (n = 8)): 8 (100%) n (%) | Subjects with ≥1 study drug related TEAE ([9]; MAD 10 mg (n = 8)): 5 n | TEAEs ([9]; MAD 10 mg (n = 8)): 19 n | Subjects with GI TEAEs ([9]; MAD 10 mg group): five | Subjects discontinued from study drug due to ≥1 TEAE ([9]; MAD 15 mg (n = 8)): 0 n | Subjects with ≥1 SAE ([9]; MAD 15 mg (n = 8)): 0 n | Subjects with ≥1 study drug related TEAE ([9]; MAD 15 mg (n = 8)): 5 n | TEAEs ([9]; MAD 15 mg (n = 8)): 18 n | Orthostatic hypotension events ([9]; MAD phase): No orthostatic hypotension events | Subjects discontinued from study drug due to ≥1 TEAE [9, 13]: 0 n | Subjects with ≥1 SAE [9, 13]: 0 n | Subjects with ≥1 study drug related TEAE [9, 13]: 23 n | TEAEs [9, 13]: 81 n | Tolerability ([9]; multiple doses up to 15 mg q.d. for 14 days): well‐tolerated with no safety signals | AST, peak ([9]; one subject, 2 mg q.d., day 16 (after last dose), normal range < 35 U/L): 49 U/L | ALT, peak ([9]; one subject, 2 mg q.d., day 16 (after last dose), normal range < 45 U/L): 92 U/L | GGT, peak ([9]; one subject, 2 mg q.d., day 16 (after last dose), normal range < 55 U/L): 22 U/L | ALT at follow-up [9, 14]: 49 U/L | AST at follow-up [9, 14]: 43 U/L | GGT at follow-up [9, 14]: 23 U/L

— publication PMC10432884 (Clinical and Translational Science, 2023)
